Laboratory results as given in ChEMBL document CHEMBL4376807, “Hydroxamic Acid Derivatives of β-Carboline/Hydroxycinnamic Acid Hybrids Inducing Apoptosis and Autophagy through the PI3K/Akt/mTOR Pathways” (J Nat Prod, 2019).
Activity calls are given as the source filed them. The calls are words filed in the database; no cut-off is given here.

Tests used:
[1] = test system: SMMC-7721; test: Antiproliferative activity against human SMMC7721 cells after 72 hrs by MTT assay; format: functional, cell-based; settings: SMMC-7721, 72 h
[2] = test system: HepG2; test: Antiproliferative activity against human HepG2 cells after 72 hrs by MTT assay; format: functional, cell-based; settings: HepG2, 72 h
[3] = test system: Bel-7402; test: Antiproliferative activity against human Bel7402 cells after 72 hrs by MTT assay; format: functional, cell-based; settings: Bel-7402, 72 h
[4] = molecular target: Histone deacetylase 1 (Homo sapiens, UniProt Q13547); test: Inhibition of HDAC1 (unknown origin) using Boc-Lys (Ac)-AMC as substrate incubated for 60 mins by fluorimetric assay
Histone deacetylase 1, sequence (Q13547 whole entry): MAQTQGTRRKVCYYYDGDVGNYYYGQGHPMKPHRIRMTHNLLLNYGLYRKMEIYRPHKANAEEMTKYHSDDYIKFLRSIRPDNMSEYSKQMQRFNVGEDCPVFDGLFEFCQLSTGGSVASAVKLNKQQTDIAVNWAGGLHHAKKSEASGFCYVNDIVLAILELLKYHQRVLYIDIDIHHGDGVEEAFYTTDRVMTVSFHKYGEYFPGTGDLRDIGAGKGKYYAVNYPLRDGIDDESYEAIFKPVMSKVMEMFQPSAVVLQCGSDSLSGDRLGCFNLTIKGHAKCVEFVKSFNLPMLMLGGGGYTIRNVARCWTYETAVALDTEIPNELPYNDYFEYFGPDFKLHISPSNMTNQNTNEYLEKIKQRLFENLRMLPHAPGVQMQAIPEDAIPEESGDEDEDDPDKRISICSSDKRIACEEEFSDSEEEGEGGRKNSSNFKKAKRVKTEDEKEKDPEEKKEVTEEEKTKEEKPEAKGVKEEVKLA

[5] = test system: Huh-7; test: Antiproliferative activity against human HuH7 cells after 72 hrs by MTT assay; format: functional, cell-based; settings: Huh-7, 72 h
[6] = molecular target: Histone deacetylase 3 (Homo sapiens, UniProt O15379); test: Inhibition of human HDAC3 using Boc-Lys (Ac)-AMC as substrate incubated for 60 mins by fluorimetric assay
Histone deacetylase 3, sequence (O15379 whole entry): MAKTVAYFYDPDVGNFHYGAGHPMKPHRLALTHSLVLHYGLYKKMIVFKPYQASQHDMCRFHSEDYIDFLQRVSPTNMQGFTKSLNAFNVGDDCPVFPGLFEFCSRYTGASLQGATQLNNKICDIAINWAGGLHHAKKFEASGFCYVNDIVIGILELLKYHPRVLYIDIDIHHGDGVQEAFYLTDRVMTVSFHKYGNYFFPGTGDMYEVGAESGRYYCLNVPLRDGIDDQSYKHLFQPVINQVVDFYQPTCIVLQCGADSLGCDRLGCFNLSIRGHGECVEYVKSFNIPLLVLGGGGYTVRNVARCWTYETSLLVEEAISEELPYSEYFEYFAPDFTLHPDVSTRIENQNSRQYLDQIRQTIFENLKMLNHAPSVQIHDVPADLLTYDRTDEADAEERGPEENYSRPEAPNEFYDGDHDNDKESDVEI

[7] = molecular target: T1, Protein deacetylase HDAC6 (Homo sapiens, UniProt Q9UBN7); test: Inhibition of human HDAC6 using Boc-Lys (Ac)-AMC as substrate incubated for 60 mins by fluorimetric assay
T1 sequence (Q9UBN7 whole entry): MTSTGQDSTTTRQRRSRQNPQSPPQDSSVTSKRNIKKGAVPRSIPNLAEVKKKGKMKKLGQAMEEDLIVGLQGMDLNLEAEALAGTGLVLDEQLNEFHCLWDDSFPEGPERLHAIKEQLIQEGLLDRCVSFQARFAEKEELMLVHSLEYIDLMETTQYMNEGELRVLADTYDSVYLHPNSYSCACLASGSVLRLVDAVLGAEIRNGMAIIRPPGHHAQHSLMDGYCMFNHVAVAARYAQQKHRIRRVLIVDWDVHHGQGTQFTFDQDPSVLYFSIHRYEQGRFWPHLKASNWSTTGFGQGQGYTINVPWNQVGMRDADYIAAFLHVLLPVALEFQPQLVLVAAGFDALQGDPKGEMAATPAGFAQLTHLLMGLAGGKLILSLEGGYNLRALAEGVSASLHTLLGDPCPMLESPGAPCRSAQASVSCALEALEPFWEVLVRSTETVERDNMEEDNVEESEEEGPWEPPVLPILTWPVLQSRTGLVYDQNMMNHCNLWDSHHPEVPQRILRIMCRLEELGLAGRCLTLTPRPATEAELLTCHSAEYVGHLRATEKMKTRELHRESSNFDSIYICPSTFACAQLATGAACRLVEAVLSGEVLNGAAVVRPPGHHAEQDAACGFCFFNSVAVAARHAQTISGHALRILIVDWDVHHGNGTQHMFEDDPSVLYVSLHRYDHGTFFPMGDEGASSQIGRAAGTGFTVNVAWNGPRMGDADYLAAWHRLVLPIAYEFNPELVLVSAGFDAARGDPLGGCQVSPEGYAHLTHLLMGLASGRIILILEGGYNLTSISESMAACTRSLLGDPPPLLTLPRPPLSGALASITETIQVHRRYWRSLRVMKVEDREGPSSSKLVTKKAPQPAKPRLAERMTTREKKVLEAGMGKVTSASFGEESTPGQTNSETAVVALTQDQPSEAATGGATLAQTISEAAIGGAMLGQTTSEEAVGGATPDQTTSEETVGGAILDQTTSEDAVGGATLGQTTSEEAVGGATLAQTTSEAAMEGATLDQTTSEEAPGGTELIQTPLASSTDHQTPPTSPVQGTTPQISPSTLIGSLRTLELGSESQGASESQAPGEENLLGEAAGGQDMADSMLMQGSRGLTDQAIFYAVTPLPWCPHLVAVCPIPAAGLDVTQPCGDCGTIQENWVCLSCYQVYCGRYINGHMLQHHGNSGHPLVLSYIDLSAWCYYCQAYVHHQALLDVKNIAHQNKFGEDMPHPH

[8] = molecular target: T2, Histone deacetylase 8 (Homo sapiens, UniProt Q9BY41); test: Inhibition of human HDAC8 using Boc-Lys (Ac)-AMC as substrate incubated for 60 mins by fluorimetric assay
T2 sequence (Q9BY41 whole entry): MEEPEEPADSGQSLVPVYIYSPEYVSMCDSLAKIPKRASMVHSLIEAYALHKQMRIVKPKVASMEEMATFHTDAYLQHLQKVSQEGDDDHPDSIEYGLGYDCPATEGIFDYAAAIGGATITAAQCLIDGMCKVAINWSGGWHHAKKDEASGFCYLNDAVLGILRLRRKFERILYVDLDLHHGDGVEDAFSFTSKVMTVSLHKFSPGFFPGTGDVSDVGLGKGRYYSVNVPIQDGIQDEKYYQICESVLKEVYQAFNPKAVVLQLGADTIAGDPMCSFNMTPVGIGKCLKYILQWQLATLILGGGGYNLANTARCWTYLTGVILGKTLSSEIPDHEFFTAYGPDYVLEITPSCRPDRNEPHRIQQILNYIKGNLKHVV

[9] = species: Homo sapiens; test: Selectivity ratio of IC50 for HDAC1 (unknown origin) to IC50 for human HDAC6
Summary of the method: (§1)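 Recombinant human HDAC1, 3, 6 and 8 (fluorimetric kit) incubated with compound over a range of concentrations and Boc-Lys(Ac)-AMC substrate at 37 °C for 60 min. Reaction quenched with lysine developer; after 30 min, fluorescence read at ex 355/em 460 nm. Inhibition taken relative to control and IC50 fitted; ratios built from these IC50s.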

[10] = species: Homo sapiens; test: Selectivity ratio of IC50 for human HDAC3 to IC50 for human HDAC6; summary of the method: as §1
[11] = test system: Bel-7402; test: Induction of apoptosis in human Bel7402 cells assessed as annexin-V positive cells at 5 uM after 72 hrs by Annexin-V/PI staining based flow cytometry relative to control; format: functional
Summary of the method: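 Bel7402 cells (10 000) cultured overnight, then exposed to compound at 1.0 or 5.0 μM, or vehicle, for 72 h. Harvested, stained with annexin-V APC and 7-AAD for 15 min. Apoptotic percentage measured by flow cytometry (APC ex 633/em 660 nm; 7-AAD ex 488/em 647 nm). Three separate assays, mean ± SD.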

[12] = test system: Bel-7402; test: Induction of apoptosis in human Bel7402 cells assessed as increase in cleaved caspase-3 level at 5 uM after 72 hrs by Western blot analysis; format: functional, cell-based
Summary of the method: (§2)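 Subconfluent Bel7402 cells (1.5 × 10^5/mL) exposed to vehicle or compound for 72 h, then lysed. Lysates (0.05 mg/lane) run on 12% SDS-PAGE, transferred to nitrocellulose, blocked in 5% nonfat milk. Probed for Bax, Bcl-2, cleaved caspase-3 and cleaved PARP, with HRP secondary and chemiluminescence. Levels normalized to β-actin; three separate assays, mean ± SD.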

[13] = test system: Bel-7402; test: Induction of apoptosis in human Bel7402 cells assessed as increase in cleaved PARP level at 5 uM after 72 hrs by Western blot analysis; format: functional, cell-based; summary of the method: as §2
[14] = test system: Bel-7402; test: Induction of autophagy in human Bel7402 cells assessed as accumulation of autophagic vacuoles at 5 uM after 24 hrs by acridine orange staining based fluorescence microscopic method; format: functional, cell-based
Summary of the method: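 Bel7402 cells (10 000) cultured overnight, then exposed to compound at 1.0 or 5.0 μM, or vehicle. Stained with 1 mg/mL acridine orange for 15−20 min, then dye removed. Red versus green fluorescence viewed by fluorescence microscopy at 400×. Representative images from three independent experiments.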

[15] = test system: Bel-7402; test: Induction of autophagy in human Bel7402 cells assessed as upregulation of LC3-2 level at 5 uM after 24 to 72 hrs by Western blot analysis; format: functional, cell-based
Summary of the method: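 Bel7402 cells (1.5 × 10^5/mL) exposed to compound at indicated doses, or vehicle, for 24 or 72 h. Lysates (0.05 mg/lane) separated on 12% SDS-PAGE, blotted to nitrocellulose, blocked in 5% milk. Probed with anti-LC3, anti-p62 and anti-beclin-1, HRP secondary, chemiluminescent detection. Levels quantified relative to β-actin; three separate assays, mean ± SD.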

[16] = test system: Bel-7402; test: Induction of apoptosis in human Bel7402 cells assessed as annexin-V positive cells at 20 uM after 72 hrs by […] relative to control; format: functional
[17] = test system: Bel-7402; test: Induction of autophagy in human Bel7402 cells assessed as accumulation of autophagic vacuoles at 20 uM after 24 hrs by acridine orange staining based fluorescence microscopic method; format: functional, cell-based
Summary of the method: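 Bel7402 cells (10 000) seeded overnight, then exposed alongside vehicle. Stained with acridine orange (1 mg/mL) for 15−20 min. Autophagic vacuoles scored by fluorescence microscopy as red versus green fluorescence at 400×. Representative images from three independent experiments.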

[18] = Inhibition of PI3K/AKT/mTOR signaling in human Bel7402 cells assessed as reduction in AKT phosphorylation at 20 uM after 24 to 72 hrs by Western blot analysis; format: cell-based
Summary of the method: (§3)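 Bel7402 cells (1.5 × 10^5/mL) treated 24 or 72 h. Lysates (0.05 mg/lane) run on 12% SDS-PAGE, transferred to nitrocellulose, blocked with 5% nonfat milk. Probed for phospho-Akt (Ser473), total Akt, phospho-mTOR, total mTOR and β-actin; HRP secondary, chemiluminescent detection. Bands quantified against vehicle control; mean ± SD of three separate assays.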

[19] = Inhibition of PI3K/AKT/mTOR signaling in human Bel7402 cells assessed as reduction in mTOR phosphorylation at 20 uM after 24 to 72 hrs by Western blot analysis; format: cell-based; summary of the method: as §3

SMILES | IC50 [1] [µM] | IC50 [2] [µM] | IC50 [3] [µM] | IC50 [4] [nM] | further results
COc1ccc(-c2nc(NCCCCOc3ccc(/C=C/C(=O)NO)cc3)cc3c2[nH]c2ccccc23)cc1 | > 12.5 | 9.5 | 8.9 | 125 | –
COc1ccc(-c2nc(NCCOc3ccc(/C=C/C(=O)NO)cc3OC)cc3c2[nH]c2ccccc23)cc1 | 4 | 4.8 | 1.8 | 32 | IC50 [5]: 2.8 µM; IC50 [6]: 125 nM; IC50 [7]: 17 nM; IC50 [8]: > 1000 nM; Ratio IC50 [9]: 2; Ratio IC50 [10]: 7 to 11
COc1ccc(-c2nc(NCCCCOc3ccc(/C=C/C(=O)NO)cc3OC)cc3c2[nH]c2ccccc23)cc1 | 7.1 | 5.3 | 4.6 | 61 | IC50 [5]: 6.2 µM
O=C(CCCCCCC(=O)Nc1ccccc1)NO [VORINOSTAT] | – | – | – | – | Activity [11]: 45.4%; Activity [12]: Active; Activity [13]: Active; Activity [14]: Active; Activity [15]: Active
COc1ccc(-c2nc(NCCOc3ccc(/C=C/C(=O)NO)cc3)cc3c2[nH]c2ccccc23)cc1 | 6.3 | 5.8 | 5.2 | 75 | –
COc1ccc(-c2nc(NCCCOc3ccc(/C=C/C(=O)NO)cc3)cc3c2[nH]c2ccccc23)cc1 | 4.1 | 3.4 | 4 | 57 | –
COc1ccc2c(c1)[nH]c1c(C)nccc12 [HARMINE] | – | – | – | > 1000 | Activity [16]: 36.1%; Activity [17]: Active; inhibition [18]: Active; inhibition [19]: Active
